Source: PubChem (SRMLSC)
HUVEC inhibit: blocks proliferation of human endothelial cells; HUVEC proliferation, CellTiter-Glo luminescence, 72 h; stronger effect = lower value; viability, % at 10 µM (by protocol); 1.1% of 86,000 active;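 active = viability at or below 30%; inactive = viability above 30%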
H69AR growth 86K: blocks growth of human H69AR lung tumor cells. viability, % at 10 µM. 6% of 85,000 active. AID 598. H69AR lung tumor viability, ATP luminescence, 72 h; stronger effect = lower value;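 active = viability at or below 40%; inactive = viability above 40%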;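 note: multidrug resistant small cell line overexpressing MRP-1 efflux transporter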
bCat KO growth: beta-catenin-lacking colon tumor cell growth suppression | AID 818 | viability, % at 10 µM | 1.5% of 140,000 active | HCT116 beta-catenin knockout viability, CellTiter-Glo, 60 h; stronger effect = lower value;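 active = viability at or under a set limit, the compound median less 4 SD, cut at about 6% in these data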
Lung fibro prol: blocks proliferation of human lung fibroblasts. LL 47 human lung fibroblast viability, ATP luminescence; stronger effect = lower value. 1.1% of 85,000 active. viability, % at 10 µM. AID 719;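 active = viability at or below 50% in the single dose screen; inactive = viability above 50%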;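 note: compound exposure lasted 72 h before the ATP readout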
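Signal: luminescent ATP detection, CellTiter-Glo; assay system: LL 47 human lung fibroblasts; input: 1,150 cells/well; incubation: overnight cell rest, 72 h compound treatment at 37 °C; measure: % viability versus median cells-only luminescence; medium: IMEM growth medium with 15% fetal bovine serum; dosing: compound addition at 0.1% DMSO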
HCT116 PTEN-null: PTEN-deleted cell growth suppression | viability, % at 10 µM | 1.2% of 140,000 active | HCT116 PTEN-null viability, CellTiter-Glo, 60 h; stronger effect = lower value;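 active = viability at or below a set limit, 4 SD under the median of all tested compounds, cut at about 3.7% in these data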;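 note: PTEN knockout HCT116 line with beta catenin targeted HCT116 as companion control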
Numbers stand for hits; i = inactive; nt = not tested or not shown. The entries come from a sample that favours hits as a whole.

SMILES | HUVEC inhibit | H69AR growth 86K | bCat KO growth | Lung fibro prol | HCT116 PTEN-null
Cc1ccc(C(=O)CC2(O)C(=O)N(Cc3ccc4c(c3)OCO4)c3ccccc32)cc1 (stereo unspecified) | i | i | i | i | i
CC1=C(CC(=O)c2ccc(Cl)cc2)C(=O)c2ccccc2C1=O | nt | nt | 3.7 | nt | 1.9
Cc1cccc(C)c1NC(=O)CN(C)C(=O)C(c1ccccc1)c1ccccc1 | nt | nt | i | nt | i
COc1ccc(C(=O)c2ccc(N(C)C)cc2)c2ccccc12 | i | 27 | i | i | i
CC(C)n1c(SCC(=O)Nc2nc3c(s2)CCCC3)nc2c1c(=O)n(C)c(=O)n2C | i | 34 | i | i | i
CN(C)CCNc1ncnc2c1sc1nc(N3CCOCC3)c3c(c12)CC(C)(C)SC3 | 16.6 | i | 1.7 | 16.1 | 1.8
CC1CCc2c(sc3nc(C4CC4)nc(SCC(=O)NCc4ccco4)c23)C1 (stereo unspecified) | i | i | nt | i | nt
CC(C)C1N=C(c2ccc3c(c2)OCO3)CC(c2ccccc2O)N1 (stereo unspecified) | i | 2.1 | 5.8 | i | i
O=C(CN1CCOCC1)N1CCN(S(=O)(=O)c2ccccc2)C1c1ccccc1 (stereo unspecified) | i | i | i | i | i
Cc1ccc(C)c(N2CCN(C(=O)Cc3cn(C)c4ccccc34)CC2)c1 | i | i | i | i | i
Cc1csc2c(=O)n3c(nc12)CCCCC3 | i | i | i | i | i
CCN1CCN(c2ncc(C(=O)Nc3cc(Cl)c(OC)cc3OC)c3ccccc23)CC1 | 17.8 | 22.9 | i | i | i
CC1(C)CC(=O)c2cc(C(=O)NCc3ccco3)c(=O)n(-c3ccccc3)c2C1 | i | 30 | i | i | i
CCc1nc2ccccc2c(C(=O)OCC(=O)Nc2ccc(S(=O)(=O)N3CCOCC3)cc2)c1C | i | 27.9 | i | i | i
CCc1ccc(C2CC(c3cccc(Cl)c3)n3nc(N)nc3N2)cc1 (stereo unspecified) | i | 38 | i | i | i
O=C(NNC(=S)NC1CCCCC1)c1sc2ccccc2c1Cl | nt | nt | i | nt | i
CCc1ccc(NC(=O)CSc2nc3n[nH]c(C)c3c(=N)n2-c2cccc(OC)c2)cc1 | i | 10.4 | i | i | i
CN1CCN(c2ccc(NC(=O)c3cccc(OCc4ccccc4)c3)cc2)CC1 | 3.5 | 32 | 2.6 | i | i
CCOc1cc(C)c(Cl)cc1S(=O)(=O)NCc1ccc2c(c1)OCO2 | i | 22 | i | i | i
Cc1ccc(C)c(Cc2c(C)nc3c(C(=O)NCc4ccc5c(c4)OCO5)cnn3c2C)c1 | i | i | i | i | i
O=C(Nc1c(C(=O)c2ccccc2)oc2ccccc12)c1cc(-c2ccccc2O)n[nH]1 | nt | nt | 1.9 | nt | 1.8
COc1ccc(Nc2nc(-c3sc(N)nc3C)cs2)cc1 | i | 29.3 | i | i | i
Cc1ccc(NC(=O)c2ccccc2O)cc1 | i | i | i | i | i
O=C1c2sc3nc4c(c(=O)n3c2C(=O)N1c1ccccc1)CCC4 | i | 35 | i | i | i
O=C(c1cccc2ccccc12)n1nnc2ccccc21 | i | 6.5 | nt | i | nt
SMILES | HUVEC inhibit | H69AR growth 86K | bCat KO growth | Lung fibro prol | HCT116 PTEN-null
O=C(N/N=C\c1cccc(OC(=O)c2ccco2)c1)c1ccc2c(c1)OCO2 | nt | nt | i | nt | i
CCOC(=O)c1[nH]c(C)c(C(=O)Nc2ccccc2F)c1C | i | 23 | i | i | i
Cc1cc(C)n2nc(N)c(N=Nc3ccc(Cl)cc3)c2n1 | nt | nt | i | nt | i
Cn1c(SCC(=O)N2c3ccccc3Sc3ccccc32)nc2ccccc21 | nt | nt | i | nt | i
CCOc1ccc(C(C)(C)C)cc1S(=O)(=O)N1CCOCC1 | i | i | i | i | i
CCOC(=O)c1c(C)c(C(=O)Nc2ccccc2)c(C)n1CC | i | i | i | i | i
COC(=O)C1=C(O)/C(=C\c2ccc(CNC(=O)C(=O)Nc3ccc(C)cc3)o2)N=C1C | i | 25.4 | i | 24.9 | i
C/C=C/COC(=O)c1[nH]c2c(c1C)C(=O)CC(c1ccco1)C2 (stereo unspecified) | i | 29 | i | i | i
O=C(COc1cccnc1[N+](=O)[O-])Nc1ccc2c(c1)OC(F)(F)O2 | nt | nt | i | nt | i
O=C1N(Nc2ccccc2)C(c2ccc(Br)cc2)C12CCCC2 (stereo unspecified) | i | i | i | i | i
Cc1cccc(N2CCN(C(=O)c3ccc(CS(=O)(=O)c4ccccc4C)o3)CC2C)c1 (stereo unspecified) | i | 25 | i | i | i
Cn1c(SCC(=O)N(C2CCCCC2)C2CCCCC2)nnc1-c1cccs1 | i | 20 | i | i | i
O=c1[nH]c(CN2CCN(C/C=C/c3ccccc3)CC2)nc2cc(Cl)ccc12 | 27.9 | i | i | i | i
O=C(/C=C/c1cccc([N+](=O)[O-])c1)Nc1ccc(NC(=O)c2cccs2)cc1 | nt | nt | i | nt | i
CCOC(=O)c1c(C)oc2c1c1c(c3ccccc32)OCN(Cc2cccnc2)C1 | i | 11.7 | i | i | i
Cc1oc(-c2ccc(Cl)cc2)nc1CN1CCCC(C(=O)NCc2ccccn2)C1 (stereo unspecified) | i | i | i | i | i
CC1=C(CC(=O)c2ccccc2)C(=O)c2ccccc2C1=O | nt | nt | 2.2 | nt | 2.0
Cc1cccc(-n2ncc3c(N4CCCc5ccccc54)ncnc32)c1 | i | 35 | i | i | i
CCCCNC(=O)c1onc(CSc2ccc(C(C)C)cc2)c1C(=O)O | nt | nt | i | nt | i
CCN(CC)CCNC1=NCCn2c1cc1cc(OC)ccc12 | i | i | i | i | i
Cc1[nH]n(-c2ccc([N+](=O)[O-])cc2)c(=O)c1C=NCCc1c[nH]c2ccccc12 | nt | nt | i | nt | i
CCN1CCN(c2cc(C)c3cc(NC(=O)c4ccc5c(c4)OCO5)ccc3n2)CC1 | nt | nt | i | nt | i
CC1CCN(C(=O)CSc2ccc3nnc(-c4ccccc4)n3n2)CC1 | i | i | nt | i | nt
O=C(Nc1cccc2cccnc12)C1CCCC1 | nt | nt | i | nt | i
Cc1cccc(NC(=O)CSc2nc3ccc(NC(=O)CSc4nnnn4-c4ccccc4)cc3s2)c1C | nt | nt | 2.3 | nt | i
SMILES | HUVEC inhibit | H69AR growth 86K | bCat KO growth | Lung fibro prol | HCT116 PTEN-null
Cc1cc(NC(=O)CSc2cn(CCNC(=O)c3ccc(Cl)cc3)c3ccccc23)no1 | i | i | i | i | i
CCOc1ccc(NCc2nnc(SCC(=O)Nc3nc(-c4ccccc4)cs3)n2-c2ccccc2)cc1 | nt | nt | 1.3 | nt | 1.0
CCC(C)n1c(NC(=O)c2ccccc2)c(C#N)c2nc3ccccc3nc21 (stereo unspecified) | i | 2.9 | nt | i | nt
Cc1ccc(S(=O)(=O)N2CCC(n3nnc4cc(C)ccc43)CC2)cc1 | i | i | i | i | i
CCn1c(SCC(=O)Nc2nc(-c3ccc(C)cc3)cs2)nnc1-c1ccccc1 | i | i | i | i | i
COc1cc2c(cc1OC)C(/C(C#N)=N\O)=NC(C)(C)C2 | i | i | i | i | i
c1ccc2c(c1)oc1c(NCCCn3ccnc3)ncnc12 | i | i | i | i | i
O=c1[nH]c(=O)n(-c2ccccc2)c2c1C(C(F)(F)F)(C(F)(F)F)N=C(CCC1CCCCC1)N2 | nt | nt | i | nt | i
